HKDC1 inhibitor – inhibitors of human hexokinase HKDC1; recombinant HKDC1, G6PDH/diaphorase resazurin coupled fluorescence; inhibition, % at 20 µM; Q2TB90; 340,000 compounds, 0.16% hits;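 active = inhibition above about 35% when tested at 20 µM, limit read from the data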;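 note: plate controls were DMSO wells with enzyme for no effect and DMSO wells lacking enzyme for full effect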
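Test system: recombinant HKDC1 (HK5) hexokinase enzyme, produced in-house; Amount: enzyme 5 µg/mL final; Buffer or medium: Tris pH 8.0 buffer with MgCl2, Tween-20, BSA, BME; Reagent: glucose and ATP substrates; Doses: 20 µM test compound, 1% DMSO; Incubation: 90 min reaction incubation at room temperature, dark; Detection: resorufin fluorescence at 613 nm.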
hiPSC survival – hiPSC single-cell survival enhancement; 360,000 compounds, 0.044% hits; survival enhancement, % at 20 µM; ATPlite luminescence; 100% = ROCK inhibitor wells, 0% = DMSO; in the data active = survival enhancement above about 18%;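 note: cells exposed to compounds for 16 hours before the ATP read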
APOBEC3A inh – human APOBEC3A DNA deaminase inhibition; AID 493011; inhibition, % at 20 µM; P31941; recombinant A3A, FAM/TAMRA ssDNA deamination fluorescence; 330,000 compounds, 0.41% hits;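 active = at least 40% inhibition at 20 µM here, with at most 30% in a related deaminase screen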;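 note: plate controls were A3A with DMSO for no effect and wells lacking A3A enzyme for full effect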
Target sequence (P31941 whole entry, looked up): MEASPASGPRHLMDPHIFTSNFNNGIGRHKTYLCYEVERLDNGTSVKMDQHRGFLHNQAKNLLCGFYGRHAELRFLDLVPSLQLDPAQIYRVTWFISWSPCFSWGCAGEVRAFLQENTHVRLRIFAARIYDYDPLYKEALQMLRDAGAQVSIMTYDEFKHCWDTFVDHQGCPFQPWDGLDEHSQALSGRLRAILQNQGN
PfG6PD inh – PfG6PD (Plasmodium falciparum) enzyme inhibition | PfGluPho enzyme, NADPH resazurin-diaphorase fluorescence | inhibition, % at 20 µM | 350,000 compounds, 0.78% hits;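 active = inhibition reaching at least a set limit at 20 µM in the primary screen, cut at about 59% in these data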;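 note: 0% = DMSO wells with substrate and 100% = DMSO wells lacking glucose-6-phosphate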
APOBEC3G inh – blocks human APOBEC3G single-stranded DNA deamination; AID 493012; 330,000 compounds, 0.28% hits; inhibition, % at 20 µM; recombinant A3G, ssDNA deamination FAM/TAMRA fluorescence;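 active = inhibition of at least 40% at 20 µM, with no more than 30% in the related APOBEC3A deaminase screen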;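 note: plate controls were DMSO wells with A3G for no effect and wells lacking A3G enzyme for full effect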
Target sequence (Q9HC16 whole entry, looked up): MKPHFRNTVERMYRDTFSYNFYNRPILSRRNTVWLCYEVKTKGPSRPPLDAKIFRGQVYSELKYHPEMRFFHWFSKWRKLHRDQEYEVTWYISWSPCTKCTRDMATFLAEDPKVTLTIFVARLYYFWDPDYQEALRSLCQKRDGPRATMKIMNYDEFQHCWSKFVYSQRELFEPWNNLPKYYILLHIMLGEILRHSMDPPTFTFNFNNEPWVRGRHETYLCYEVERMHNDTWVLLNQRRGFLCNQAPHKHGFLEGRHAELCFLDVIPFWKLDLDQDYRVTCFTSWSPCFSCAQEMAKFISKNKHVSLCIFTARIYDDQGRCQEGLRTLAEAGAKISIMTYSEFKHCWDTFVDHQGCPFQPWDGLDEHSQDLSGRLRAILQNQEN
HKDC1 act conf2 – confirmation of human HKDC1 activators | recombinant HKDC1, G6PDH/diaphorase resazurin fluorescence; active compounds read low | AID 504708 | shares compounds with HKDC1 inhibitor | inhibition, % at 20 µM | 740 compounds, 14% hits;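 active = inhibition at or below a set negative limit, negative inhibition meaning the enzyme was activated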
* hit, by the source's call; · = no result shown. Hits are enriched below; roughly 1.4% of the tested compounds scored in any of these assays.

SMILES | HKDC1 inhibitor | hiPSC survival | APOBEC3A inh | PfG6PD inh | APOBEC3G inh | HKDC1 act conf2
CCCc1nc2oc3c(NCc4ccccn4)ncnc3c2c2c1COC(C)(C)C2 | 34 | 1 | -1 | 52 | 0 | 23
CC(C)c1nc2oc3c(NCC4CCCO4)ncnc3c2c2c1CCC2 (stereo not drawn) | 35 | 1 | 3 | 30 | 3 | ·
COc1ccc2[nH]c3nc(SCC(=O)NNC(=O)c4ccc(OC)c(OC)c4)nnc3c2c1 | 10 | 6 | 6 | -5 | 0 | ·
c1ccc(Sc2ccccn2)cc1 | -3 | 1 | -2 | 1 | -5 | ·
Cc1ccc(S(=O)(=O)NC(=O)COc2ccccc2C)c(C)c1 | 1 | 0 | -4 | -12 | -6 | ·
Cc1ccc(NC(=O)Cn2ccc(=O)[nH]c2=O)cc1 | -6 | 0 | 1 | 6 | -7 | ·
Cc1cc(C)n2nc(CCCCc3nc4nc(C)cc(C)n4n3)nc2n1 | · | · | -2 | · | -6 | ·
CCCCN(C(=O)COc1ccc(C)cc1OC)c1c(N)n(CCC)c(=O)[nH]c1=O | -2 | 0 | 1 | 1 | 2 | ·
CCOCCCNC(=O)c1cn(CC)c2ccc(S(=O)(=O)N3CCC(C)CC3)cc2c1=O | -6 | -1 | -4 | 10 | -6 | ·
CC(C)Nc1nnc(SCC(=O)Nc2ccc3c(c2)C(=O)c2ccccc2C3=O)s1 | 43* | -1 | · | 36 | · | 53
Cc1ccc(-c2cc(Cc3ccccc3)c(=O)[nH]n2)cc1 | 3 | 0 | -1 | 0 | -8 | ·
COc1ccc(NS(=O)(=O)c2cc(NC(=O)c3ccccn3)ccc2OC)cc1Br | -2 | 0 | 0 | -16 | -7 | ·
O=C(CSc1nc(-c2ccc(F)cc2)nc2c1Cc1ccccc1O2)Nc1ccc(C(=O)O)cc1 | 44* | 0 | · | -24 | · | -27
CCN(C(=O)CN1C(=O)/C(=C/c2ccccc2)SC1=S)C1CCS(=O)(=O)C1 (stereo not drawn) | 6 | 0 | -3 | -1 | 7 | ·
COc1ccc(C2C3=C(CCCC3=O)N(CC(=O)O)C3=C2C(=O)CCC3)cc1Cl | 8 | 0 | 8 | 14 | 5 | ·
CCOC(=O)c1c(C)[nH]c(C2=NNC(=Nc3ccccc3OC)SC2)c1C | -165 | 1 | 0 | 5 | -4 | -86*
O=C(NCCC1CCCCN1S(=O)(=O)c1ccc(Cl)cc1)C(=O)NCc1cccnc1 (stereo not drawn) | 1 | 4 | -3 | 3 | -10 | ·
CC(=NNC(=S)Nc1cccc(Cl)c1)c1ccccn1 | -46 | -2 | · | 35 | · | -63*
CC(=O)NC1C(=O)N(CCN2CCOCC2)c2ccc(F)cc21 (stereo not drawn) | 79* | 0 | 2 | 8 | 1 | 61
Cc1ccc(C(=O)CCC(=O)N2CCN(C/C=C/c3ccccc3)CC2)cc1 | · | -4 | · | 8 | · | ·
Cc1cc(C)c2c(=O)[nH]cnc2n1 | 64* | 3 | -1 | 25 | -5 | -14
O=C(NC1CCCC1)C1CCN(C(=O)c2ccc(-c3ccccc3)cc2)CC1 | -6 | -1 | -1 | -1 | -1 | ·
Cc1cc(C)c(S(=O)(=O)N2CCCCC2CCNC(=O)C(=O)NCc2ccco2)c(C)c1 (stereo not drawn) | 7 | 0 | 0 | 5 | -4 | ·
CCn1c2ccccc2c2nnc(SCc3ccc(C(=O)OC)o3)nc21 | 29 | 2 | 3 | 27 | -1 | 21
CN(c1ccc(C(=O)N2CCN(Cc3ccccc3)CC2)cc1)S(=O)(=O)c1ccccc1 | -76 | 0 | 0 | -8 | -3 | -24
SMILES | HKDC1 inhibitor | hiPSC survival | APOBEC3A inh | PfG6PD inh | APOBEC3G inh | HKDC1 act conf2
O=C(CN1C(=O)/C(=C2\SC(=S)N(CCS(=O)(=O)O)C2=O)c2ccccc21)Nc1cccc(Br)c1 | 58* | 0 | · | 24 | · | 13
CN(C)C(=O)N1CCc2ccc([N+](=O)[O-])cc21 | · | -2 | · | 2 | · | ·
C=C(C)Cn1c(CCn2c3ccccc3c3ccccc32)n[nH]c1=S | -4 | 1 | -3 | 12 | -7 | ·
COc1cc(OC)cc(C(=O)NC(=S)NNC(=O)c2cnccn2)c1 | -42 | 2 | 0 | -3 | -3 | -40*
Cc1ccc(C(=O)COC(=O)CNC(=O)COc2ccccc2C)cc1C | 0 | -1 | -7 | 3 | -6 | ·
CCc1ccc(S(=O)(=O)NCCc2cn3ccccc3n2)s1 | 39* | 8 | 2 | 9 | -4 | 8
CC1CC(OCC(O)CN2CCOCC2)CC(C)(C)C1 (stereo not drawn) | -8 | -3 | 4 | -6 | 0 | ·
CC1(OC(=O)CCc2ccccc2)C(=O)C=C2C=C(c3ccc(C#N)cc3)N(CC3CC3)C=C2C1=O (stereo not drawn) | 14 | 0 | -6 | 40 | -4 | ·
CCN(c1ccccc1)S(=O)(=O)c1ccc(N2CCN(c3ccccc3O)CC2)nc1 | 4 | 0 | -2 | 29 | -5 | ·
O=C(CCNC(=O)c1ccc([N+](=O)[O-])cc1)NCCC1=CCCCC1 | 35* | 0 | 0 | 5 | -7 | -26
CC1CC(C)CN(C(=O)Cn2nnc(-c3ccc(Br)cc3)n2)C1 (stereo not drawn) | -7 | 0 | 1 | -10 | -5 | ·
O=C1CC(=Nc2ccccc2)NN1c1ccccc1 | 1 | -2 | -2 | 30 | -2 | ·
Cc1cc(NC(=S)N(Cc2ccc(Br)cc2)Cc2ccc(C(=O)O)cc2)ccc1Cl | -3 | -1 | -2 | -22 | -7 | ·
N#C/C(=C(/O)CCl)c1nc2c(s1)CCc1ccccc1-2 | 44* | 0 | -3 | 41 | 20 | 46
Cc1ccc2nc(-c3ccc(SCC(=O)O)nc3)[nH]c2c1 | 15 | 0 | -2 | 26 | -5 | ·
CC1C/C(=C\c2cccnc2)C(=O)/C(=C/c2cccnc2)C1 (stereo not drawn) | 40* | 9 | · | 4 | · | 23
Cn1c2ccccc2c(=O)c2c(=O)n(C3CCCCCC3)c(C3CCCCC3)nc21 | 35 | 0 | · | 37 | · | 2
CN(C(=O)c1ccc(NC(=O)Cc2ccc(NC(=O)C3CCCN(S(=O)(=O)c4cccc([N+](=O)[O-])c4)C3)cc2)cc1)C1CCCC1 (stereo not drawn) | -1 | -3 | · | -24 | · | ·
CCN(CC)S(=O)(=O)c1ccc(NCc2ccccn2)nc1 | -1 | 2 | -2 | -19 | -6 | ·
CCOC(=O)c1c(C)[nH]c(C2=NNC(=Nc3ccccc3)SC2)c1C | -306 | 2 | · | 15 | · | -141*
O=C1CSC(=S)N1N=Cc1ccccc1O | -42 | 3 | · | 47 | · | -9
CCOC(=O)c1c(C)[nH]c(C2=NNC(=Nc3ccc(OCC)cc3)SC2)c1C | -137 | 1 | · | 20 | · | -122*
C/C(=N\NC(=O)c1cc(-c2cccnc2)nc2ccccc12)c1ccc(O)cc1O | -40 | -2 | 7 | -29 | -4 | -3
CC(=O)Oc1cccc2c1C(=O)C1CC=CC(OC(C)=O)C1C2=O (stereo not drawn) | -45 | 4 | · | -373 | · | -66*
CCCCNC(=O)c1sc(=S)n2c1[nH]c(=O)c1ccc(C(=O)NCCc3ccc(OC)c(OC)c3)cc12 | 48* | 0 | -4 | 46 | -1 | 50
CCOC(=O)N1CCN(C(=O)/C(=C/c2ccc(OC)c(OC)c2)NC(=O)c2ccccc2)CC1 | -7 | -1 | -3 | 7 | -9 | ·

Compound activity deposited in PubChem by Sanford-Burnham Center for Chemical Genomics.
